Measured values from ChEMBL document CHEMBL1777807, “3-Substituted 3-(4-aryloxyaryl)-propanoic acids as GPR40 agonists” (Bioorg Med Chem Lett, 2011).

Legend:
[1] = target: T1, Free fatty acid receptor 1 (Homo sapiens, UniProt O14842); test: Agonist activity at human GPR40 expressed in CHO cells assessed as intracellular calcium mobilization by FLIPR assay; format: functional, cell-based
In short: (§1)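 Intracellular calcium flux read on a fluorometric imaging plate reader, giving EC50 (nM). Each reported value is the mean of at least 3 experiments, with standard deviations below 75% of the average.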

[2] = target: Free fatty acid receptor 1 (Mus musculus, UniProt Q76JU9); test: Agonist activity at mouse GPR40 expressed in CHO cells assessed as intracellular calcium mobilization by FLIPR assay; format: functional, cell-based; in short: as §1
Free fatty acid receptor 1 (Mus musculus, UniProt Q76JU9), sequence (Q76JU9 whole entry): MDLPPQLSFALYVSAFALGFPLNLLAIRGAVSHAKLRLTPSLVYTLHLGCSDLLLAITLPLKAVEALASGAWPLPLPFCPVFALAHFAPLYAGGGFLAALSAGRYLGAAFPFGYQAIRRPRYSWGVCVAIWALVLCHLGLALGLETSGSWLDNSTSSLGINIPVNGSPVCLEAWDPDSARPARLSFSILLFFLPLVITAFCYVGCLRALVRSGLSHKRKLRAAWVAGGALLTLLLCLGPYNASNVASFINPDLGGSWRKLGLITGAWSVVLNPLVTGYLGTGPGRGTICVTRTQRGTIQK

[3] = target: T1, Free fatty acid receptor 1; test: Inhibition of human GPR40 expressed in CHO cells by SPA based binding assay; format: cell-based
In short: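 Scintillation proximity binding assay using receptor isolated from CHO cells overexpressing human GPR40, giving IC50 (nM). Each value is the mean of at least 3 experiments, with standard deviations below 75% of the average.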

[4] = target: T1, Free fatty acid receptor 1; test: Agonist activity at human GPR40 expressed in HEK293 cells assessed as [3H]IP3 production in presence of 10% human serum; format: functional, cell-based
In short: (§2)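 IP3 production was measured in human cells as EC50 (nM). One condition included 10% human serum and the other 0.4% serum albumin, to reflect plasma protein binding.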

[5] = target: T1, Free fatty acid receptor 1; test: Agonist activity at human GPR40 expressed in HEK293 cells assessed as [3H]IP3 production in presence of 0.4% serum albumin; format: functional, cell-based; in short: as §2
Cytochrome P450 2C9 = Cytochrome P450 2C9 (Homo sapiens, UniProt P11712); test: Inhibition of CYP2C9; format: ADME
Cytochrome P450 2C9, sequence (P11712 whole entry): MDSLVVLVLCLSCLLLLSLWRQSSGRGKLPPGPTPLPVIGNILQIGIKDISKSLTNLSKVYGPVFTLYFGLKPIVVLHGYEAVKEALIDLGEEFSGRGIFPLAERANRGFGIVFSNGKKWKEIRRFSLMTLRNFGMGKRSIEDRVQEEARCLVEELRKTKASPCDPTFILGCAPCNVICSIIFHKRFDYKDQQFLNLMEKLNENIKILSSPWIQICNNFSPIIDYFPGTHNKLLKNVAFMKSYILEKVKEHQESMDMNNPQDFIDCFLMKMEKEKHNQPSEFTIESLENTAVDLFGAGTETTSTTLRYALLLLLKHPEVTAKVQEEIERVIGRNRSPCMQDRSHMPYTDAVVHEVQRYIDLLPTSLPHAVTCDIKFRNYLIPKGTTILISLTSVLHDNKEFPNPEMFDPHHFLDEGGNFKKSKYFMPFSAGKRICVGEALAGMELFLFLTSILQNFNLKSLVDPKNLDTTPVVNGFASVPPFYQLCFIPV

Cytochrome P450 2D6 = Cytochrome P450 2D6 (Homo sapiens, UniProt P10635); test: Inhibition of CYP2D6; format: ADME
Cytochrome P450 3A4 = Cytochrome P450 3A4 (Homo sapiens, UniProt P08684); test: Inhibition of CYP3A4; format: ADME
Cytochrome P450 3A4, sequence (P08684 whole entry): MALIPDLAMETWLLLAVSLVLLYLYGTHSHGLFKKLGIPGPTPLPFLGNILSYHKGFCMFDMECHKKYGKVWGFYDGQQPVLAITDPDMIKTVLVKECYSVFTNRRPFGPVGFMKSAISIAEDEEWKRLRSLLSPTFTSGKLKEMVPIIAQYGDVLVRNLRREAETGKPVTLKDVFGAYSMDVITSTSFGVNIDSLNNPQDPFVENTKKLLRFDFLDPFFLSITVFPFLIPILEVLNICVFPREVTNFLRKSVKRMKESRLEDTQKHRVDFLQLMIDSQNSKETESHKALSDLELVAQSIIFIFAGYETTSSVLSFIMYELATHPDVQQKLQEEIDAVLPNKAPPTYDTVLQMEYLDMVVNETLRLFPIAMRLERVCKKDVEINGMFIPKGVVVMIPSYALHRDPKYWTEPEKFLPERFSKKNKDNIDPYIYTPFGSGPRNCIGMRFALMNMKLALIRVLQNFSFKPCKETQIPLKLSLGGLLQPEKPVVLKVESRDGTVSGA

[6] = target: Voltage-gated inwardly rectifying potassium channel KCNH2 (Homo sapiens, UniProt Q12809); test: Inhibition of human ERG
Voltage-gated inwardly rectifying potassium channel KCNH2, sequence (Q12809 whole entry): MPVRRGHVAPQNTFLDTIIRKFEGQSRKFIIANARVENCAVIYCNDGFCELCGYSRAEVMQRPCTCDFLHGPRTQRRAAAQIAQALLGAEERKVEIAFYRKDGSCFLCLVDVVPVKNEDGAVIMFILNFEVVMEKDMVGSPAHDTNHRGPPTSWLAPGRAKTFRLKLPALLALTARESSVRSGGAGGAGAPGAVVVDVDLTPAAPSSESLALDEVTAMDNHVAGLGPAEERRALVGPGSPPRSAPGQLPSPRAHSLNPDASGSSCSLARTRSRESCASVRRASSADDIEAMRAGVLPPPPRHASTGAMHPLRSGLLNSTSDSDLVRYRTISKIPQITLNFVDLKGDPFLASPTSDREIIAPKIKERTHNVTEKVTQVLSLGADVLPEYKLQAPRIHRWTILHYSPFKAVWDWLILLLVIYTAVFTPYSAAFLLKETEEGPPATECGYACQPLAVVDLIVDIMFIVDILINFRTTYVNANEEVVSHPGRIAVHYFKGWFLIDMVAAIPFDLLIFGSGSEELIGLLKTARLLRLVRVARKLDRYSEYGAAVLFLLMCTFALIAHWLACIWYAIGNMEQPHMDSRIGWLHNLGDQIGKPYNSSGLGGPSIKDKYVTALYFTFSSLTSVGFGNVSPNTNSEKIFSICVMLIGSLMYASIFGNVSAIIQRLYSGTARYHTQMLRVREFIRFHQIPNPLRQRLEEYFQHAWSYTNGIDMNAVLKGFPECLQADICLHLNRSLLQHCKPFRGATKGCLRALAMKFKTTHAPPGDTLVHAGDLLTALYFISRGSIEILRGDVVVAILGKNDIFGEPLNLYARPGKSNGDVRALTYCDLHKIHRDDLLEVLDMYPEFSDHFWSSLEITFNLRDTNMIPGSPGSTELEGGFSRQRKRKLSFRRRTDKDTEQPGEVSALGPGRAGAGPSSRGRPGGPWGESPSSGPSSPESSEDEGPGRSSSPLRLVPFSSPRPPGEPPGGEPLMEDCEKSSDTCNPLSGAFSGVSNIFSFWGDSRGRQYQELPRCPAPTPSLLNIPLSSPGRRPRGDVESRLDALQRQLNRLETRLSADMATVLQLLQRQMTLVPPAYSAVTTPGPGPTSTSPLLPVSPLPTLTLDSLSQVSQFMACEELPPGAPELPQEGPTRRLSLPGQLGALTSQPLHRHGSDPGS

[7] = target: Voltage-dependent L-type calcium channel subunit alpha-1C (Homo sapiens, UniProt Q13936); test: Inhibition of Cav1.2 calcium channel
Voltage-dependent L-type calcium channel subunit alpha-1C, sequence (Q13936 whole entry): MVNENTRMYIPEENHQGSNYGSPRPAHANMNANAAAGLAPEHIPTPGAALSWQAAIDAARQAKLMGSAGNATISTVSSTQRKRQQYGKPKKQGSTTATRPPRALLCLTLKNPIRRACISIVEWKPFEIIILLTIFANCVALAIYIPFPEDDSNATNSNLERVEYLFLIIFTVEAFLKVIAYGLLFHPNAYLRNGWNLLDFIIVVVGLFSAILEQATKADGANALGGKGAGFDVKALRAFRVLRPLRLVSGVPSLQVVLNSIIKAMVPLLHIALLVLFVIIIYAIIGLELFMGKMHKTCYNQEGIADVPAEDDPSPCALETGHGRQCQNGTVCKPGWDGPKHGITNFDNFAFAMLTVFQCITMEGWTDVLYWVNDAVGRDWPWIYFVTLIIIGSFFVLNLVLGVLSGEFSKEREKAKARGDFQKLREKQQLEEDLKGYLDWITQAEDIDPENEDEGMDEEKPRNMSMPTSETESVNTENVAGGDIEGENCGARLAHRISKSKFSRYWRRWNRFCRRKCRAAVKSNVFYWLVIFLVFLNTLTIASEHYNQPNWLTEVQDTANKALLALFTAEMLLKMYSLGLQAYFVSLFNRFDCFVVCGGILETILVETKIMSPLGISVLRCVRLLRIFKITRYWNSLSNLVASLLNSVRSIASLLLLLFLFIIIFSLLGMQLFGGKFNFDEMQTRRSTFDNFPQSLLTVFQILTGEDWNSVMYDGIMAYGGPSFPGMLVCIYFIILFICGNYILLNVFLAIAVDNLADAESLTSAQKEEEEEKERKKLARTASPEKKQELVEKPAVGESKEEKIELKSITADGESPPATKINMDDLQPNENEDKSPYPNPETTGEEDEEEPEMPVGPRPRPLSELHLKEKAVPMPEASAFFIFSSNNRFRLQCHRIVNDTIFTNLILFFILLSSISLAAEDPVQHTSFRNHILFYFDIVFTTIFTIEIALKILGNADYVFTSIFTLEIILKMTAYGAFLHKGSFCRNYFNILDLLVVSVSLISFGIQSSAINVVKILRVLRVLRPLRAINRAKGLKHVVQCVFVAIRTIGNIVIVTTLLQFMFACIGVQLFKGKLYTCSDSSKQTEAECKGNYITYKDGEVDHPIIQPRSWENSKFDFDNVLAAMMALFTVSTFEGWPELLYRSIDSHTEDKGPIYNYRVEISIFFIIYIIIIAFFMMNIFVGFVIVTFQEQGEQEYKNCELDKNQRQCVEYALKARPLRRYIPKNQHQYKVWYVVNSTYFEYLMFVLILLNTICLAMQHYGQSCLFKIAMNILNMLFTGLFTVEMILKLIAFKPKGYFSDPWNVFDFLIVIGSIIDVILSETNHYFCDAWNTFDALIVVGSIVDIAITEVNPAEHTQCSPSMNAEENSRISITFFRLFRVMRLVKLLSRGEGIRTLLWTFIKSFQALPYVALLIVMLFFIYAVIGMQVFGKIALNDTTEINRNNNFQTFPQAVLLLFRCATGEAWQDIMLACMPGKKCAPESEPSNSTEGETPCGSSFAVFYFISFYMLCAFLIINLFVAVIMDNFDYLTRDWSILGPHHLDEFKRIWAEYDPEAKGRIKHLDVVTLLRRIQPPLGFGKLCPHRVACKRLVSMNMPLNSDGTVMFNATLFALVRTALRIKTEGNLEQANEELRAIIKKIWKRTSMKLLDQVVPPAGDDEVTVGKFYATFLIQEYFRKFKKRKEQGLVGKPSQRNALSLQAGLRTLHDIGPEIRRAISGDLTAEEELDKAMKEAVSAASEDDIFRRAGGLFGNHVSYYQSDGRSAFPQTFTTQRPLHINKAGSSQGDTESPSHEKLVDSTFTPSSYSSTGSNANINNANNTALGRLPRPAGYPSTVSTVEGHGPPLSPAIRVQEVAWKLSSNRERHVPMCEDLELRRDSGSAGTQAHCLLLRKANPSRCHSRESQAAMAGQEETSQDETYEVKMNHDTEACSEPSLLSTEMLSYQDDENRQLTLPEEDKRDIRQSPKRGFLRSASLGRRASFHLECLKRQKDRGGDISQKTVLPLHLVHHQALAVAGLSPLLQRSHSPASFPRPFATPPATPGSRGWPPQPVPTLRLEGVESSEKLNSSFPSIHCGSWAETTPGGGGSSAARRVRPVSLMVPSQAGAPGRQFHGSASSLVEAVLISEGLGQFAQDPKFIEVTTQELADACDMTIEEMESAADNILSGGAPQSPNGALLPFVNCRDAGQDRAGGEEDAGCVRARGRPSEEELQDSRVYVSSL

[8] = Plasma clearance in mouse; format: ADME, organism-based
[9] = Volume of distribution in mouse; format: ADME, organism-based; details: in vivo
[10] = Half life in mouse; format: ADME, organism-based; details: in vivo
[11] = Oral bioavailability in mouse; format: ADME, organism-based; details: in vivo
[12] = Cmax in mouse; format: ADME, organism-based; details: in vivo
[13] = Tmax in mouse; format: ADME, organism-based; details: in vivo
Mus musculus = test: Inhibition of glucose AUC in dextrose-treated lean mouse blood at 10 mg/kg, po treated 1 hr prior to dextrose challenge by intraperitoneal glucose tolerance test; format: functional

T1 sequence (O14842 whole entry): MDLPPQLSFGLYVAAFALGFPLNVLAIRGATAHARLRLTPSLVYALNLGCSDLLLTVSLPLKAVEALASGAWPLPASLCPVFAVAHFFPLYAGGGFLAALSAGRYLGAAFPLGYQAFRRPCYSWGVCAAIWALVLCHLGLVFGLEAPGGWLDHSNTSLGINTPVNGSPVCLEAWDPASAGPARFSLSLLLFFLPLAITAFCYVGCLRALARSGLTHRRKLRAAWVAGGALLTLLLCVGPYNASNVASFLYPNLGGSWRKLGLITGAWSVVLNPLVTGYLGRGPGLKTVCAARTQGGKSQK

Row | Compound | EC50 [1] | EC50 [2] | IC50 [3] | further results
1 | CC#CC(CC(=O)O)c1ccc(Oc2ccc(C(F)(F)F)cc2C)cc1 (racemic) | 94 nM | 127 nM | 40 nM | 
2 | CC#CC(c1ccc(OCc2ccccc2)cc1)C1OC(=O)NC1=O (racemic) | 954 nM | 3710 nM | 4400 nM | 
3 | CC#CC(CC(=O)O)c1ccc(Oc2ncc(Br)cn2)cc1 (racemic) | 1570 nM | 1480 nM | 433 nM | 
4 | CC#C[C@]1(c2ccc(Oc3ccc(C(F)(F)F)cc3Cl)cc2)C[C@H]1C(=O)O (racemic) | 24500 nM | > 40000 nM | > 10000 nM | 
5 | O=C(O)CCc1ccc(Oc2ccc(C(F)(F)F)cc2Cl)cc1 | 686 nM |  |  | 
6 | CC#CC(CC(=O)O)c1ccc(Oc2nccnc2C#N)cc1 (racemic) | 1580 nM | 985 nM | 2490 nM | 
7 | CC#CC(CC(=O)O)c1ccc(OC2CCCc3nc(-c4ccc(C)cc4)sc32)cc1 (mixture of isomers) | 51 nM | 100 nM | 23 nM | 
8 | CC#CC(c1ccc(Oc2ccc(C(F)(F)F)cc2OC(F)F)cc1)C1OC(=O)NC1=O (racemic) | 124 nM | 266 nM | 19 nM | EC50 [4]: 224 nM; EC50 [5]: 249 nM
9 | O=C(O)C(Cc1ccc(Oc2ccc(C(F)(F)F)cc2Cl)cc1)C(=O)O | 970 nM |  |  | 
10 | CC#CC(CC(=O)O)c1ccc(Oc2ncc(C(F)(F)F)cc2Cl)cc1 (racemic) | 108 nM | 95 nM | 30 nM | EC50 [4]: 409 nM
11 | CC#C[C@]1(c2ccc(Oc3ccc(C(F)(F)F)cc3Cl)cc2)C[C@@H]1C(=O)O (racemic) | 2820 nM | 871 nM | 3440 nM | 
12 | CC#CC(CC(=O)O)c1ccc(Oc2nccc3ccccc23)cc1 (racemic) | 394 nM | 149 nM | 342 nM | 
13 | O=C(O)CCc1ccc(Oc2ccc(Cl)cc2Cl)cc1 | 1360 nM |  |  | 
14 | CC#CC(CC(=O)O)c1ccc(Oc2ccc(C(F)(F)F)c3ccccc23)cc1 (racemic) | 1400 nM | 1250 nM | 211 nM | 
15 | CC#CC(CC(=O)O)c1ccc(Oc2ccc(C(F)(F)F)cc2OC(F)F)cc1F (racemic) | 113 nM | 104 nM | 49 nM | EC50 [4]: 306 nM; EC50 [5]: 349 nM; IC50 (Cytochrome P450 2C9): 28000 nM; IC50 (Cytochrome P450 2D6): > 50000 nM; IC50 (Cytochrome P450 3A4): > 50000 nM; IC50 [6]: 25000 nM; IC50 [7]: 25600 nM
16 | CC#CC(CC(=O)O)c1ccc(Oc2ccc(C(F)(F)F)cc2OC(F)F)cc1 (racemic) | 71 nM | 77 nM | 12 nM | EC50 [4]: 436 nM; EC50 [5]: 455 nM; clearance [8]: 0.49 mL/min/kg; Vd [9]: 0.31 L/kg; half-life [10]: 7.8 h; bioavailability [11]: 112%; Cmax [12]: 12 µM; Tmax [13]: 4 h; inhibition in vivo at 10 mg/kg (Mus musculus): 66%; IC50 (Cytochrome P450 2C9): > 50000 nM; IC50 (Cytochrome P450 2D6): > 50000 nM; IC50 (Cytochrome P450 3A4): > 50000 nM; IC50 [6]: > 60000 nM; IC50 [7]: > 30000 nM
17 | CC#C[C@H](c1ccc(Oc2ccc(C(F)(F)F)cc2OC(F)F)cc1)[C@H]1OC(=O)NC1=O (racemic) | 7580 nM | 7060 nM | 2410 nM | 
18 | O=C1NC(=O)C(Cc2ccc(Oc3ccc(F)cc3)cc2)S1 (stereo unspecified) | 474 nM |  |  | 
19 | CC#CC(CC(=O)O)c1ccc(O[C@@H]2CCc3ccccc32)cc1 (mixture of isomers) | 31 nM | 47 nM | 42 nM | 
20 | CC#CC(CC(=O)O)c1ccc(Oc2ccc(C#N)cc2Cl)cc1 (racemic) | 42 nM | 48 nM | 23 nM | EC50 [4]: 519 nM; EC50 [5]: 597 nM
21 | CC#CC(CC(=O)O)c1ccc(OC2CCCC2)cc1 (racemic) | 114 nM | 124 nM | 312 nM | 
22 | CC#C[C@@H](c1ccc(Oc2ccc(C(F)(F)F)cc2OC(F)F)cc1)[C@H]1OC(=O)NC1=O (racemic) | 130 nM | 136 nM | 151 nM | clearance [8]: 0.85 mL/min/kg; Vd [9]: 0.47 L/kg; half-life [10]: 7 h; bioavailability [11]: 93%; Cmax [12]: 5.5 µM; Tmax [13]: 4.7 h; IC50 (Cytochrome P450 3A4): > 50000 nM; IC50 [7]: 5100 nM
23 | CC(CC(=O)O)c1ccc(Oc2ccc(Cl)cc2Cl)cc1 (racemic) | 2480 nM |  |  | 
24 | CC#CC(CC(=O)O)c1ccc(Oc2ccc(C#N)cc2Br)cc1 (racemic) | 85 nM | 88 nM | 36 nM | 
25 | CC#CC(CC(=O)O)c1ccc(Oc2ccc(C#N)c3ccccc23)cc1 (racemic) | 53 nM | 93 nM | 13 nM | EC50 [4]: 172 nM; EC50 [5]: 247 nM
